Assay outcomes deposited in PubChem by several laboratories.
ADAM10 inh – human ADAM10 inhibitors, primary screen, biochemical, QFRET, HTS. Disintegrin and metalloproteinase domain-containing protein 10 (Homo sapiens), O14672. recombinant ADAM10, EDANS/DABCYL FRET peptide cleavage, 3 h. inhibition, % at 7 µM. actives 0.62% (n = 370,000). AID 720582, 2013;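 active means inhibition above a per-campaign cutoff equal to the mean of compounds falling between control-based bounds plus 3 SD, cut at about 20% in these data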;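 further: 0% = DMSO wells while the 100% control is not disclosed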
aDG glyco up – activators of alpha-DG glycosylation, primary screen, uHTS, Pro5-aDG cells, AlphaScreen | actives 0.22% (n = 360,000) | alpha-DG glycosylation AlphaScreen (IIH6); 0% Pro5, 100% B10-LARGE cell signal | AID 624168, 2012 | activation, % at 10 µM;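 active means activation of at least 8% versus controls, or a plate z-score of at least 8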;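 further: Pro5 are CHO cells carrying HIG-tagged alpha-DG that lacks glycosylation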
ADAM17 inh – ADAM17 inhibitors, primary screen, biochemical, QFRET. Disintegrin and metalloproteinase domain-containing protein 17 (Homo sapiens), P78536. recombinant ADAM17, EDANS/DABCYL FRET peptide cleavage. inhibition, % at 6.95 µM. actives 0.83% (n = 370,000);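 active means inhibition above the mean of compounds lying between control limits plus 3 SD, set per campaign, cut at about 8.5% in these data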;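 further: 0% = DMSO-only wells as the low control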
Target sequence (P78536 215-824 limits assumed): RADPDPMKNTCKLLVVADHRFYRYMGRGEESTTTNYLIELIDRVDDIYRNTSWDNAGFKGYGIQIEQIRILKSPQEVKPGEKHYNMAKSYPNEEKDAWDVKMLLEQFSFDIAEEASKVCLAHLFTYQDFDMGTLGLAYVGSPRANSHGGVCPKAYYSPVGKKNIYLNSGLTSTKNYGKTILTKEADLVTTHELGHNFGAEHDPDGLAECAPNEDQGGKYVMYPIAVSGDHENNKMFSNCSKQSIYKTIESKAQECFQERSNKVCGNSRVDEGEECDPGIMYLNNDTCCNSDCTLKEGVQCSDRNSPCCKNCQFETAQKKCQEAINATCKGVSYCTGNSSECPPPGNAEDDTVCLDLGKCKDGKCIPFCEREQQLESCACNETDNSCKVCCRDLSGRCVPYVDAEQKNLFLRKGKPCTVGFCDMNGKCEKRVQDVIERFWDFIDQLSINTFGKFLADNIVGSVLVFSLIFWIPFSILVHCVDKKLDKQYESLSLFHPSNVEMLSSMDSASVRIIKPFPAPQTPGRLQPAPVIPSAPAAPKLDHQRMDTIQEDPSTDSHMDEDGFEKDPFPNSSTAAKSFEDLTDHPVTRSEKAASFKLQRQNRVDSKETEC
V-ATPase pHluor – regulators of yeast V-ATPase proton pumping, primary screen, pHLuorin cytosolic pH fluorescence. actives 0.37% (n = 350,000). response, % at 10 µM. S. cerevisiae; in the data active means response mostly above about 7.3%, no sharp cut-off; inactive means mostly below about 5.4%; further: actives read high
MPTP inh – mitochondrial permeability transition pore inhibitors, primary screen, biochemical, isolated mouse mitochondria, absorbance | Ca2+ swelling absorbance, 30 min | inhibition, % at 10 µM | actives 1.4% (n = 360,000);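 active means inhibition of 50% or more, scaled per plate between neutral and stimulator controls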;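 further: 0% = DMSO wells given calcium and 100% = 1 mM EGTA wells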
Lipid droplet – inhibitors of hepatocyte lipid droplet formation, primary screen, imaging, high-throughput imaging, BODIPY stain. AML12 mouse hepatocytes, oleate lipid droplets. inhibition, % at 6.5 µM. actives 0.4% (n = 240,000);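 active means lipid droplet intensity inhibited by at least 50%, with more than 500 cells counted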
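Assay system: AML12 mouse liver cells | Compound: 6.5 µM single-point dosing | Schedule: Overnight exposure | Technique: Fluorescence imaging, 20x objective, two fields per well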
MPTP counter – fluorescence retest of MPTP screen hits in isolated mitochondria, single concentration. shares compounds with MPTP inh. membrane potential, Rhodamine 123 fluorescence. inhibition, % at 10 µM. actives 78% (n = 5,000). AID 624504, 2012; in the data active means inhibition above about 22%;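 further: 0% = DMSO vehicle and 100% = positive control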
MPTP abs DR – mitochondrial permeability transition pore inhibitors, dose response, biochemical, absorbance, uHTS hits | shares compounds with MPTP inh | isolated mitochondria swelling | IC50, µM | actives 58% (n = 780); in the data active means IC50 below about 20 µM
MPTP counter DR – fluorescent counter-screen in isolated mitochondria, dose response, counter-screen for MPTP inhibitor project, biochemical, fluorescence, uHTS hits. actives 49% (n = 780). shares compounds with MPTP inh. IC50, µM. isolated mitochondria counterscreen, fluorescence read-out; in the data active means IC50 below about 80 µM
Numbers without * were called inactive; i = inactive; nt = no result shown. Rows were chosen to be rich in hits. Some 3.1% of all compounds tested hit in one or more screens of this group.

SMILES | ADAM10 inh | aDG glyco up | ADAM17 inh | V-ATPase pHluor | MPTP inh | Lipid droplet | MPTP counter | others
Cc1cc(C)cc(NC(=S)/N=C(\N)Nc2nc(C)c3ccccc3n2)c1 | -2 | 1 | -1 | 5 | 56* | 12 | -9 | MPTP abs DR=>100;MPTP counter DR=>80
COc1ccc(NC(=O)CN(C)C(=O)CSc2ccc3c(c2)OCCO3)cc1 | 2 | 0 | 5 | 3 | 2 | -6 | nt
O=C(CCN1C(=O)/C(=C\c2ccccc2)SC1=S)NNC(=O)c1ccncc1 | 2 | 0 | 2 | 3 | 53* | nt | 4 | MPTP abs DR=>100;MPTP counter DR=>80
Cc1nn(Cc2noc(C(=O)NC3CCC(C)CC3)n2)c(C)c1Br (stereo unspecified) | 3 | 0 | -1 | 3 | 59* | -6 | 58*
COc1ccc(NC(=S)NC(NC(=O)c2cccc(C)c2)C(Cl)(Cl)Cl)c([N+](=O)[O-])c1 (stereo unspecified) | 21* | 0 | 7 | 11 | 71* | 10 | 64*
O=C(Nc1cccc(S(=O)(=O)Nc2ccccc2Cl)c1)c1ccc(Cl)nc1 | 5 | 2 | 1 | 2 | 62* | 4 | 56*
C[C@@H]1[C@@H](O)C[C@@]2(C[C@H](O)c3ccccc3O2)O[C@H]1c1ccccc1 | -1 | nt | 3 | nt | nt | nt | nt
O=C(O)CN1C(=O)c2ccc(Oc3ccc([N+](=O)[O-])cc3)cc2C1=O | 4 | 0 | -1 | 0 | -1 | -6 | nt
COc1ccc2c(c1)oc1c(SCc3nc4ccccc4[nH]3)nc(C)nc12 | -22 | 0 | -7 | 0 | 0 | nt | nt
COc1ccc(NC(=O)NCCN2CCN(c3cc(OC)ccc3OC)CC2)cc1 | -1 | 0 | -2 | -1 | 0 | 24 | nt
CC(c1ccccc1)N1C(=O)/C(=C/c2ccncc2)SC1=S (stereo unspecified) | 8 | 0 | 0 | -3 | 70* | 26 | 29*
CCC(C)NS(=O)(=O)c1ccc(S(=O)(=O)N2CC=C(c3ccc(F)cc3)CC2)cc1 (stereo unspecified) | 14 | 2 | 2 | 0 | 66* | -27 | 56*
O=C(Cc1ccc(Br)cc1)NCCc1ccc(Cl)cc1Cl | 3 | 0 | 3 | -3 | 50* | -17 | 68*
Cc1cccc(CNC(=O)Cn2ccc3cc(S(=O)(=O)N4CCCCCC4)ccc32)c1 | 14 | 0 | 4 | -2 | 0 | -2 | nt
COc1ccc(CN2CCC(CNC(=O)Nc3ccccc3)CC2)cc1 | 2 | nt | 1 | nt | nt | nt | nt
Cc1cc(NC(=S)Nc2ccccc2)ccc1Br | -4 | 0 | -2 | -2 | 71* | nt | 79*
CCOC(=O)c1c(CN2CCCCC2)n(C)c2cc(Br)c(OC)cc12 | 6 | 0 | -3 | 0 | 50 | nt | nt
CC(=N\Nc1ccc(Cl)cc1)/C(=N/O)C(=O)Nc1ccccc1 | 6 | 1 | 0 | -2 | 2 | nt | nt
CCc1nc(SCc2nc3ccccc3[nH]2)c2oc3ccccc3c2n1 | -15 | 0 | -4 | 2 | 69* | nt | 82*
CCN(C(=O)Cn1nnc(-c2ccncc2)n1)c1ccccc1 | -8 | nt | -3 | nt | nt | nt | nt
COc1ccc(Cl)cc1NC(=O)c1cccc([N+](=O)[O-])c1O | 5 | 0 | -1 | 1 | 85* | nt | 96*
CC1CCc2c(sc3nc(C4CC4)nc(N4CCN(C(=O)c5ccco5)CC4)c23)C1 (stereo unspecified) | 7 | 0 | 1 | 0 | 64* | nt | 68*
O=C(Nc1nc(-c2cccc([N+](=O)[O-])c2)cs1)c1cccc([N+](=O)[O-])c1C(=O)O | -6 | 0 | -5 | 3 | -2 | 2 | nt
Cc1cc(Cl)ccc1NC(=S)NCc1ccccc1Cl | 2 | 0 | 3 | -4 | 93* | 5 | 84*
Cc1noc(/C=C/N(C)C)c1S(=O)(=O)N1CCC(C(=O)NC(C)(C)C)CC1 | 2 | 0 | -5 | 3 | -1 | -3 | nt
SMILES | ADAM10 inh | aDG glyco up | ADAM17 inh | V-ATPase pHluor | MPTP inh | Lipid droplet | MPTP counter | others
CCOc1ccc(C(=O)Nc2cccc([N+](=O)[O-])c2)cc1Br | 2 | 1 | 3 | -1 | 80* | 12 | 69*
CC(C)Nc1ncnc2ccc(Br)cc12 | 1 | 4 | -1 | 1 | 59* | 20 | 38*
O=C(Nc1ccc(F)cc1F)Nc1csc2ccccc12 | 3 | 0 | 3 | 2 | 83* | -7 | 85*
Cc1cc(NC(=S)Nc2cccnc2)ccc1Br | -3 | 0 | -4 | -1 | 88* | 0 | 72*
CC(=O)N1CCc2cc(S(=O)(=O)NC3CCN(C(=O)CCl)CC3)ccc21 | 7 | nt | -2 | nt | nt | nt | nt
O=C(c1cc(-c2ccc(Cl)cc2)nc2ccccc12)N1CCN(c2ncccn2)CC1 | -9 | nt | 0 | nt | nt | nt | nt
CCOC(=O)C1=NOC(C(=O)NCCO)(C(=O)C2CC2)C1 (stereo unspecified) | -21 | nt | -7 | nt | nt | nt | nt
C=CCC[C@@H](Cc1ccc(F)cc1)C(=O)OC[C@H](Cc1c[nH]c2ccccc12)NC(=O)[C@@H](CC=C)CC(=O)N[C@H](CO)Cc1ccccc1 | 3 | 1 | -1 | -1 | 0 | nt | nt
Cc1ccc(C(=O)n2ccc3ccc(-c4ccc5ccn(Cc6ccc(C#N)cc6)c5c4)cc32)cc1 | -7 | nt | 0 | nt | nt | nt | nt
COc1ccc(CCNc2ncnc3[nH]ncc23)cc1OC | -2 | 0 | -4 | 3 | 1 | -3 | nt
CSc1cccc(NC(=S)Nc2ccc(F)cc2)c1 | -3 | 0 | -3 | -5 | 73* | -18 | 85*
CC1(C)C=C2C(N(CC3CC3)C(=N)N2C(=O)OCc2ccccc2)n2c(=O)n(-c3ccccc3)c(=O)n21 (stereo unspecified) | -20 | nt | -5 | nt | nt | nt | nt
CN1CCN(C(c2ccc(Cl)cc2)c2cc(Cl)c3cccnc3c2O)CC1 (stereo unspecified) | 17 | 0 | 7 | -2 | 75* | 0 | -23
C=CCN(CC#Cc1ccc(C)cc1)Cc1ccc(OC)cc1OC | 0 | nt | -1 | nt | nt | nt | nt
COc1ccc(N2CCN(CCCNC(=O)COc3ccc(C)cc3)CC2)cc1 | -2 | nt | -5 | nt | nt | nt | nt
CCOC(=O)c1sc(NC(=O)c2ccc(S(=O)(=O)N3CCCCC3)cc2)nc1-c1ccccc1 | -7 | 0 | -3 | 7 | 50* | 16 | 32*
